Assay outcomes from PubChem BioAssay.
HKDC1 activator: increases human hexokinase HKDC1 activity; activity change, negative = activation, % at 20 µM; recombinant HKDC1, G6PDH/diaphorase resazurin fluorescence; active compounds read low; 340,000 tested, 0.056% active; Q2TB90;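 active = activation of 40% or more at 20 µM, a change of -40% or lower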
Target sequence (Q2TB90 whole entry, looked up): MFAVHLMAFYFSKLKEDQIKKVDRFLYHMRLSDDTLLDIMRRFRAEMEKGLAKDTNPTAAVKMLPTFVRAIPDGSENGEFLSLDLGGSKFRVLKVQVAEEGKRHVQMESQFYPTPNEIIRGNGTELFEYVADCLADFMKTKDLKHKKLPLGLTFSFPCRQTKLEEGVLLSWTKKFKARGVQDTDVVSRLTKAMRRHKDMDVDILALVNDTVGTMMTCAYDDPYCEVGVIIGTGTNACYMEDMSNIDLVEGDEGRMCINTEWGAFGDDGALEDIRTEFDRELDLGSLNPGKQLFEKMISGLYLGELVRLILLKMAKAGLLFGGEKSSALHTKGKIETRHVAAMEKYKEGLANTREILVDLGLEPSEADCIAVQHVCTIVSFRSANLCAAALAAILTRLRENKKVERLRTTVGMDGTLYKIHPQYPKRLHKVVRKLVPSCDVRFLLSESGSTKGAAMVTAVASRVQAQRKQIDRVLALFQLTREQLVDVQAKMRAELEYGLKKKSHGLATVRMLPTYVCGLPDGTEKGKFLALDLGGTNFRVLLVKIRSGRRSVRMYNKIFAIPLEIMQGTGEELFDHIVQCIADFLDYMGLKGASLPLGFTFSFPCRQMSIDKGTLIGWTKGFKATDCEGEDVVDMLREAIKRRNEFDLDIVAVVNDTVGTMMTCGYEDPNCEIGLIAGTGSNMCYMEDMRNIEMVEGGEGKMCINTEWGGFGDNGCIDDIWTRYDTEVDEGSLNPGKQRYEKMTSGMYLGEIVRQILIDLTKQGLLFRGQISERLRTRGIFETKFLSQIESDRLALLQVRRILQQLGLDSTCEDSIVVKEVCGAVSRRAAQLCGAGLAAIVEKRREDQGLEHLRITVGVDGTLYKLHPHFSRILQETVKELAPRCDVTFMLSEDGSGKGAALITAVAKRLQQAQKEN
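System: in-house human HKDC1 enzyme, G6PDH and diaphorase coupling enzymes; Quantity: 5 µg/mL HKDC1 final; Buffer or medium: Tris/MgCl2 buffer, pH 8.0; Dosing: single compound dose of 20 µM, 1% DMSO final; Times: 90 min reaction at room temperature, dark; Detection: coupled resazurin-to-resorufin fluorescence, Ex 525/Em 613 nm.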
Numbers without * were called inactive. These entries were drawn from the full list.

How did CC(C)Nc1nnc(SCC(=O)Nc2ccc3c(c2)C(=O)c2ccccc2C3=O)s1 do in these assays?
HKDC1 activator: 43.1

Results for Cc1ccc(N=C2C(=S)N(c3ccc(C)cc3)C(=N)N2/N=C/c2ccc(Cl)cc2)cc1 ?
HKDC1 activator: -119.5*

What do the screens show for `COc1cc(NS(=O)(=O)c2ccc(NC(=O)c3ccc(F)cc3)cc2)ncn1`?
HKDC1 activator: -58.8*

What do the screens show for `CC(NC(=O)c1sc2cc([N+](=O)[O-])ccc2c1Cl)C(C)(C)C` (stereo not drawn)?
HKDC1 activator: -76.1*

Results for CN(C)C(=O)/C(C#N)=C\c1cc(Br)c(Sc2ccc(Cl)cc2)o1 ?
HKDC1 activator: 35.3

Results for O=C(CSc1n[nH]c(=O)[nH]c1=O)Nc1ccc2c(c1)C(=O)c1ccccc1C2=O ?
HKDC1 activator: 52.3

How did COc1ccc2[nH]c(=O)c(CN(C3CCCCC3)C(c3nnnn3Cc3ccco3)C(C)C)cc2c1 (stereo not drawn) do in these assays?
HKDC1 activator: 36.9

Results for O=C(NCCc1ccccc1)C(c1cccs1)N(C(=O)CCl)c1ccc(Cl)cc1 (stereo not drawn) ?
HKDC1 activator: 37.0

How did O=C(O)[C@@H](c1ccccc1)N1Cc2ccccc2C1=O do in these assays?
HKDC1 activator: 52.0

Results for CC(=NNC(=S)Nc1cccc(Cl)c1)c1ccccn1 ?
HKDC1 activator: -46.4*

What do the screens show for `CC(C)c1nc2oc3c(NCc4ccccn4)ncnc3c2c2c1COC(C)(C)C2`?
HKDC1 activator: 35.3

What do the screens show for `CCOc1ccc(S(=O)(=O)Nc2cc(SCC(=O)O)c(O)c3ccccc23)cc1`?
HKDC1 activator: 60.3

Results for COCc1cc(SC2CCCCC2)nc(C)n1 ?
HKDC1 activator: 45.5

How did COC(=O)CCC(=O)OC1(C)C(=O)C2=CN(Cc3ccc4c(c3)OCO4)C(c3ccc(OC)cc3)=CC2=C(Br)C1=O (stereo not drawn) do in these assays?
HKDC1 activator: 39.9

What do the screens show for `Cc1ccc(S(=O)(=O)/N=C2\C=C(Nc3cccc(C(=O)O)c3)C(=O)c3ccccc32)c(C)c1`?
HKDC1 activator: 39.0

Results for O=[N+]([O-])c1ccc(-c2csc(N/N=C/c3cccnc3)n2)cc1 ?
HKDC1 activator: 35.6

Results for Cc1cc(NC(=S)NC(=O)c2ccccc2)ccc1-c1cc2ccccc2oc1=O ?
HKDC1 activator: -47.5*

Results for O=S(=O)(Nc1ccc(O)c2ccccc12)c1cccs1 ?
HKDC1 activator: 51.0

How did O=c1oc2c(O)c(O)cc3c(=O)oc4c(O)c(O)cc1c4c23 do in these assays?
HKDC1 activator: 54.0

What do the screens show for `O=C(O)CSc1cc(NS(=O)(=O)c2ccc(Cl)cc2)c2ccccc2c1O`?
HKDC1 activator: 65.4

What do the screens show for `COC(=O)CCC(=O)Nc1sc(Cc2ccccc2)c(C)c1C(N)=O`?
HKDC1 activator: -43.7*

What do the screens show for `O=C1NC(=S)S/C1=C\c1ccc(SCc2ccco2)o1`?
HKDC1 activator: 50.6

How did COC1=C(OC)C(=O)C(Sc2ccc3ccccc3c2)=CC1=O do in these assays?
HKDC1 activator: 71.2

Results for CN(C)Cc1cc(O)c(CN(C)C)cc1O ?
HKDC1 activator: 47.4

How did N=C1/C(=C\c2ccc(-c3ccc(C(=O)O)cc3)o2)C(=O)N=C2SC=C(c3ccccc3)N12 do in these assays?
HKDC1 activator: 39.8

How did Cc1cc(C)nc(/N=c2/ssnc2Cl)c1 do in these assays?
HKDC1 activator: -136.6*

What do the screens show for `O=c1[nH]c(=O)c2nc3c4ccccc4c4ccccc4c3nc2[nH]1`?
HKDC1 activator: 37.3

Results for O=C1c2ccc3c4c(ccc(c24)C(=O)N1c1ccc(O)cc1)C(=O)N(c1ccc(O)cc1)C3=O ?
HKDC1 activator: 55.8

Results for COc1ccc(-c2cc3ccccc3[nH]2)cc1 ?
HKDC1 activator: 38.5

What do the screens show for `O=C(/C=C/c1cccs1)Nc1scc(-c2ccccc2)c1C(=O)O`?
HKDC1 activator: 81.2

How did CCOC(=O)/C(=C\c1cccnc1)C(=O)c1cc(C(C)=O)c(Nc2ccccc2)s1 do in these assays?
HKDC1 activator: 42.5

What do the screens show for `C[c-]1[c-](C)[c-](C)[c-](C)[c-]1C.[Fe].c1cc2nccc(N3CCCC3)[c-]2c1` (stereo not drawn)?
HKDC1 activator: 48.5

How did N#CC1(NC(=O)COC(=O)c2cc(O)c3ccccc3c2O)CCCCC1 do in these assays?
HKDC1 activator: 49.7

Results for O=C1C(Cl)=C(N2CCCCC2)C(=O)C(Cl)=C1c1cnc(N2CCCCC2)s1 ?
HKDC1 activator: 70.0

Results for COc1cc(N=c2ssnc2Cl)c(OC)cc1Cl ?
HKDC1 activator: -45.7*

How did CC(=NNC(=S)N1CCCCC1)c1cccc(C)n1 do in these assays?
HKDC1 activator: -40.4*

Results for CN1CCN(C2=C(Cl)C(=O)C(c3cnc(N4CCCCC4)s3)=C(Cl)C2=O)CC1 ?
HKDC1 activator: 54.6

What do the screens show for `O=S(=O)(NC1c2cccc3cccc(c23)C1N1CCNCC1)c1ccccc1` (stereo not drawn)?
HKDC1 activator: -55.8*
